In ChEMBL document CHEMBL1131532, “Synthesis and structure-activity relationships of carboxyflavones as structurally rigid CysLT1 (LTD4) receptor antagonists” (J Med Chem, 1998):
pIC50, pKd: −log10 of the molar value.

Key:
[1] = target: T1, Cysteinyl leukotriene receptor 1 (Cavia porcellus) (UniProt Q2NNR5); assay: In vitro inhibition of [3H]LTD4 binding to CysLT1 receptors on guinea pig lung membranes.; type: tissue-based; set-up: concentration or dose not given beside the values; details: concentration not given here
T1 sequence (whole entry): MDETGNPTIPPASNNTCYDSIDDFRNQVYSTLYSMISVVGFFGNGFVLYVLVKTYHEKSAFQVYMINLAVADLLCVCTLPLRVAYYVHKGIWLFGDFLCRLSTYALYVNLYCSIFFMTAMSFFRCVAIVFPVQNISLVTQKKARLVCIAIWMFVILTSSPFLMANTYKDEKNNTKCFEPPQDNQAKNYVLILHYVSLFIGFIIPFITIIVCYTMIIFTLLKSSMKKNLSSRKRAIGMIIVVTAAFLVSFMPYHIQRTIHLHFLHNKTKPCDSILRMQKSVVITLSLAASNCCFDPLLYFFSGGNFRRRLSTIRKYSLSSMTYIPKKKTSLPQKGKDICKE
Method in brief: (§1)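 Guinea pig lung membrane fractions (about 170 µg/mL) with 0.2 nM [3H]LTD4 and test compound in 10 mM PIPES buffer, pH 7.5 (10 mM CaCl2, 10 mM MgCl2, 50 mM NaCl, 2 mM cysteine, 2 mM glycine), 30 min at 22 °C. Stopped with ice-cold Tris-HCl/NaCl, vacuum-filtered, filter radioactivity counted. Means ± SD of three determinations. Percent inhibition taken at 10^-5 M where no KD obtained.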

Cavia porcellus = species: Cavia porcellus; assay: Ex vivo inhibition of LTD4 induced contraction of guinea pig ileum.; type: functional
Method in brief: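 Ileum segments (2 cm) from male guinea pigs, mounted open-lumen on a transducer. Compounds in DMSO, 10^-5 to 3.0 × 10^-9 M, preincubated 30 min, then contraction evoked by 10^-8 M LTD4. Indomethacin (10^-6 M) added to the bath 10 min before LTD4.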

[2] = target: T2, Cysteinyl leukotriene receptor 1 (Cavia porcellus, UniProt Q2NNR5); assay: In vitro affinity for CysLT1 receptors on guinea pig lung membranes, measured by displacement of [3H]LTD4.; type: tissue-based
T2 sequence (Q2NNR5 whole entry): T1 sequence (whole entry)
Method in brief: as §1, with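 “determinations.” for “determinations. Percent inhibition taken at 10^-5 M where no KD obtained.”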

| SMILES | inhibition [1] [%] | pIC50 (Cavia porcellus) | pKd [2] |
| --- | --- | --- | --- |
| N#Cc1cc(Cl)cc2c(=O)cc(-c3cccc(/C=C/c4ccc5ccccc5n4)c3)oc12 | 0 |  |  |
| Cc1cc(C(=O)O)c2oc(-c3cccc(/C=C/c4ccc5ccccc5n4)c3)cc(=O)c2c1 |  | 7.55 |  |
| O=C(O)c1cc(Br)cc2c(=O)cc(-c3cccc(/C=C/c4ccc5ccccc5n4)c3)oc12 |  | 7.00 |  |
| O=C(O)c1cc(Cl)cc2c(=O)cc(-c3cccc(/C=C/c4ccc5ccccc5n4)c3)oc12 |  | 7.82 |  |
| O=C(O)c1ccc2oc(-c3ccc(OCc4ccccc4)cc3)cc(=O)c2c1 | 23 |  |  |
| O=C(O)c1cccc2c(=O)cc(-c3ccc(OCc4ccc5ccccc5c4)cc3)oc12 | 32 |  |  |
| O=C(O)c1ccc2oc(-c3ccc(/C=C/c4ccc5ccccc5n4)cc3)cc(=O)c2c1 | 28 |  |  |
| O=C(O)c1cccc2c(=O)cc(-c3ccc(OCc4ccccc4)cc3)oc12 |  |  | 4.26 |
| CCOC(=O)c1cccc2c(=O)cc(-c3ccc(OCc4ccc5ccccc5n4)cc3)oc12 | 32 |  |  |
| O=C(O)c1cc(Br)cc2c(=O)cc(-c3cccc(OCc4ccc5ccccc5n4)c3)oc12 |  | 7.21 |  |
| CCOC(=O)c1cccc2c(=O)cc(-c3cccc(OCc4ccc5ccccc5n4)c3)oc12 | 38 |  |  |
| O=C(O)c1cccc2c(=O)cc(-c3cccc(/C=C/c4ccc5ccccc5n4)c3)oc12 |  | 7.38 | 7.77 |
| O=c1cc(-c2cccc(/C=C/c3ccc4ccccc4n3)c2)oc2c(-c3nn[nH]n3)cc(Cl)cc12 |  |  | 4.96 |
| O=C(O)c1ccc2c(=O)cc(-c3cccc(/C=C/c4ccc5ccccc5n4)c3)oc2c1 |  |  | 5.76 |
| O=C(O)c1cccc2c(=O)cc(-c3cccc(OCc4ccccc4)c3)oc12 | 50 |  |  |
